Reference: ChEMBL document CHEMBL1123325, “Isomer-dependent cytostatic activity of bis(1-aziridinyl)cyclophosphazenes” (1986)

Legend:
Type in all cases: functional
L5178Y = test: In vitro lowest active dose (LAD) in L5178Y mouse lymphoma cells
L1210 [1] = test: In vitro inhibition dose (cytostatic activity) in L1210 mouse leukemia cells
L1210 [2] = test: Tested in vivo for 50% lethal dose in L1210 mouse leukemia cells
Mus musculus [3] = test: Compound was tested for percent median survival time of drug-treated mice over that of untreated control mice at dose of 110 mg/kg
In short: (§1)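 10^5 L1210 leukemia cells from in vitro suspension culture were injected into male (BALB/c × DBA/2)F1 (CDF1) mice as intraperitoneal leukemia. Dosing began 24 h later, with 5 mice per dose and 10 untreated controls. Survival times were recorded. The value is the median survival time of treated mice as a percent of untreated controls (T/C%), with 60-day long-term survivors noted.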

Mus musculus [4] = test: Compound was tested for percent median survival time of drug-treated mice over that of untreated control mice at dose of 90 mg/kg; in short: as §1
Mus musculus [5] = test: Compound was tested for percent median survival time of drug-treated mice over that of untreated control mice at dose of 160 mg/kg; in short: as §1
Mus musculus [6] = test: Tested for percent median survival time of drug-treated mice over that of untreated control mice at dose of 200 mg/kg; in short: as §1
Mus musculus [7] = test: Compound was tested for percent median survival time of drug-treated mice over that of untreated control mice at dose of 300 mg/kg; in short: as §1
Mus musculus [8] = test: Compound was tested for percent median survival time of drug-treated mice over that of untreated control mice at dose of 350 mg/kg; in short: as §1
Mus musculus [9] = test: Tested for percent median survival time of drug-treated mice over that of untreated control mice at dose of 40 mg/kg; in short: as §1
Mus musculus [10] = test: Compound was tested for percent median survival time of drug-treated mice over that of untreated control mice at dose of 50 mg/kg; in short: as §1
Mus musculus [11] = test: Compound was tested for percent median survival time of drug-treated mice over that of untreated control mice at dose of 30 mg/kg; in short: as §1
Mus musculus [12] = test: Compound was tested for percent median survival time of drug-treated mice over that of untreated control mice at dose of 120 mg/kg; in short: as §1
Mus musculus [13] = test: Compound was tested for percent median survival time of drug-treated mice over that of untreated control mice at dose of 150 mg/kg; in short: as §1
Mus musculus [14] = test: Compound was tested for percent median survival time of drug-treated mice over that of untreated control mice at dose of 70 mg/kg; in short: as §1
Mus musculus [15] = test: Compound was tested for percent median survival time of drug-treated mice over that of untreated control mice at dose of 60 mg/kg; in short: as §1
Mus musculus [16] = test: Compound was tested for percent median survival time of drug-treated mice over that of untreated control mice at dose of 600 mg/kg; in short: as §1
Mus musculus [17] = test: Compound was tested for percent median survival time of drug-treated mice over that of untreated control mice at dose of 900 mg/kg; in short: as §1
Mus musculus [18] = test: Compound was tested for percent median survival time of drug-treated mice over that of untreated control mice at dose of 800 mg/kg; in short: as §1
Mus musculus [19] = test: Compound was tested for percent median survival time of drug-treated mice over that of untreated control mice at dose of 400 mg/kg; in short: as §1

| SMILES | LAD (L5178Y) [M l-1] | ID50 (L1210 [1]) [M l-1] | LD50 (L1210 [2]) [mg/kg] | other results |
| --- | --- | --- | --- | --- |
| CN(C)P1(N(C)C)=NP(N(C)C)(N(C)C)=NP(N2CC2)(N2CC2)=NP(N(C)C)(N(C)C)=N1 | 2e-06 | 1.19e-05 |  |  |
| CNP1(NC)=NP(NC)(NC)=NP(NC)(N2CC2)=NP(NC)(NC)=N1 (centres undefined) | 0.00015 | 5.69e-05 |  |  |
| CN(C)P1(N(C)C)=NP(N(C)C)(N(C)C)=N[P@@](N(C)C)(N2CC2)=N[P@](N(C)C)(N2CC2)=N1 | 2e-06 | 6.6e-06 |  |  |
| C1CCN([P@@]2(N3CC3)=NP(N3CC3)(N3CC3)=N[P@@](N3CCCCC3)(N3CC3)=N2)CC1 |  | 2.1e-06 | 140 | T/C (Mus musculus [3]): 189%; T/C (Mus musculus [4]): 167% |
| C1CN([P@@]2(N3CC3)=NP(N3CC3)(N3CC3)=N[P@@](N3CCOCC3)(N3CC3)=N2)CCO1 |  | 4.7e-06 | 250 | T/C (Mus musculus [5]): 213%; T/C (Mus musculus [6]): 200% |
| C1CCN(P2(N3CCCC3)=NP(N3CCCC3)(N3CCCC3)=NP(N3CC3)(N3CC3)=N2)C1 | 4e-06 | 1.86e-05 |  |  |
| CN(C)P1(N(C)C)=N[P@@](N(C)C)(N2CC2)=N[P@](N(C)C)(N2CC2)=N1 | 5e-07 | 2.9e-06 |  |  |
| C1CN(P2(N3CCOCC3)=NP(N3CC3)(N3CC3)=NP(N3CC3)(N3CC3)=N2)CCO1 |  | 5.8e-06 | 400 | T/C (Mus musculus [7]): 175%; T/C (Mus musculus [8]): 200% |
| C1CCN(P2(N3CCCC3)=N[P@](N3CCCC3)(N3CC3)=N[P@](N3CCCC3)(N3CC3)=N2)C1 | 1e-06 | 6.7e-06 |  |  |
| CN(C)P1(N(C)C)=N[P@](N(C)C)(N2CC2)=N[P@](N(C)C)(N2CC2)=N1 | 5e-07 | 7.3e-06 |  |  |
| CNP1(NC)=N[P@@](NC)(N2CC2)=N[P@](NC)(N2CC2)=N1 | 1e-06 | 3.3e-06 | 50 | T/C (Mus musculus [9]): 222%; T/C (Mus musculus [10]): 289%; T/C (Mus musculus [11]): 200% |
| CCOC(=O)CNP1(NCC(=O)OCC)=NP(N2CC2)(N2CC2)=NP(N2CC2)(N2CC2)=N1 |  | 7.2e-06 | 170 | T/C (Mus musculus [12]): 125%; T/C (Mus musculus [13]): <100% |
| C1CCN(P2(N3CCCC3)=NP(N3CCCC3)(N3CCCC3)=NP(N3CCCC3)(N3CC3)=N2)C1 (centres undefined) | 1.2e-05 | 4.43e-05 |  |  |
| CN(C)P1(N(C)C)=NP(N(C)C)(N(C)C)=NP(N(C)C)(N2CC2)=N1 (centres undefined) | >0.0003 | >0.00025 |  |  |
| C1CCN(P2(N3CC3)=NP(N3CC3)(N3CC3)=NP(N3CC3)(N3CC3)=N2)CC1 (centres undefined) |  | 1.5e-06 | 80 | T/C (Mus musculus [14]): 213%; T/C (Mus musculus [15]): 175% |
| C1CCN(P2(N3CCCC3)=N[P@@](N3CCCC3)(N3CC3)=N[P@](N3CCCC3)(N3CC3)=N2)C1 | 1e-06 | 4.8e-06 |  |  |
| CN[P@@]1(N)=NP(N2CC2)(N2CC2)=N[P@](N)(NC)=N1 | 8e-06 | 5.05e-05 |  |  |
| CNP1(NC)=NP(NC)(NC)=NP(NC)(N2CC2)=N1 (centres undefined) | 0.0002 | >0.00025 | 800 | T/C (Mus musculus [16]): 175%; T/C (Mus musculus [17]): 225% |
| CNP1(NC)=NP(NC)(NC)=NP(N2CC2)(N2CC2)=N1 | 8e-06 | 2.78e-05 | 600 | T/C (Mus musculus [16]): 150%; T/C (Mus musculus [18]): 188%; T/C (Mus musculus [19]): 163% |
